Data set [1] relates to Escherichia coli. Put plainly: Potency index, ratio of norfloxacin MIC to compound MIC for antibacterial activity against Escherichia coli DH52. The data set is classed as functional.
For data set [2], the system named is Staphylococcus aureus. Put plainly: Antibacterial activity against Staphylococcus aureus ATCC 25923 after 18 to 24 hrs by CLSI two fold serial dilution method. The data set is classed as functional.
Data set [3] relates to Staphylococcus aureus. Put plainly: Antibacterial activity against methicillin-resistant Staphylococcus aureus N315 after 18 to 24 hrs by CLSI two fold serial dilution method. The class given is functional.
Another data set deals with Bacillus subtilis. In words: Antibacterial activity against Bacillus subtilis ATCC 21216 after 18 to 24 hrs by CLSI two fold serial dilution method. The data set is classed as functional.
For the next data set, the system named is Micrococcus luteus. Put plainly: Antibacterial activity against Micrococcus luteus ATCC 4698 after 18 to 24 hrs by CLSI two fold serial dilution method. The class given is functional.
A further data set has as its system Enterococcus faecalis. In words: Antibacterial activity against drug-resistant Enterococcus faecalis after 18 to 24 hrs by CLSI two fold serial dilution method. The data set is classed as functional.
Data set [4] relates to Escherichia coli. Put plainly: Antibacterial activity against Escherichia coli DH52 after 18 to 24 hrs by CLSI two fold serial dilution method. The class given is functional.
Data set [5] has as its system Escherichia coli. Put plainly: Antibacterial activity against drug-resistant Escherichia coli after 18 to 24 hrs by CLSI two fold serial dilution method. The class given is functional.
Data set [6] deals with Pseudomonas aeruginosa. In words: Antibacterial activity against Pseudomonas aeruginosa ATCC 27853 after 18 to 24 hrs by CLSI two fold serial dilution method. The data set is classed as functional.
The test system of data set [7] is Pseudomonas aeruginosa. Put plainly: Antibacterial activity against drug-resistant Pseudomonas aeruginosa after 18 to 24 hrs by CLSI two fold serial dilution method. The data set is classed as functional.
The next data set concerns Klebsiella pneumoniae. In words: Antibacterial activity against drug-resistant Klebsiella pneumoniae after 18 to 24 hrs by CLSI two fold serial dilution method. The data set is classed as functional.
Data set [8] concerns Acinetobacter baumannii. In words: Antibacterial activity against drug-resistant Acinetobacter baumannii after 18 to 24 hrs by CLSI two fold serial dilution method. The class given is functional.
Data set [9] has as its system Candida albicans. In words: Antifungal activity against Candida albicans ATCC 76615 by CLSI two fold serial dilution method. The class given is functional.
Another data set deals with Cyberlindnera jadinii. Put plainly: Antifungal activity against Candida utilis ATCC 9950 by CLSI two fold serial dilution method. The data set is classed as functional. Conditions: Williopsis jadinii.
A further data set concerns Pichia norvegensis. Put plainly: Antifungal activity against Candida mycoderma ATCC 96918 by CLSI two fold serial dilution method. The class given is functional.
A further data set relates to Aspergillus flavus. In words: Antifungal activity against Aspergillus flavus ATCC 204304 by CLSI two fold serial dilution method. The data set is classed as functional.
In another data set the test system is Saccharomyces cerevisiae. In words: Antifungal activity against Saccharomyces cerevisiae ATCC 9763 by CLSI two fold serial dilution method. The data set is classed as functional.
The subject of another data set is Candida parapsilosis. Put plainly: Antifungal activity against Candida parapsilosis ATCC 22019 by CLSI two fold serial dilution method. The class given is functional. Conditions: Lodderomyces parapsilosis.
The subject of data set [10] is Candida albicans. Put plainly: Antifungal activity against drug-resistant Candida albicans by CLSI two fold serial dilution method. The data set is classed as functional.
In the next data set the test system is Candida tropicalis. In words: Antifungal activity against drug-resistant Candida tropicalis by CLSI two fold serial dilution method. The data set is classed as functional.
The subject of the next data set is Aspergillus fumigatus. Put plainly: Antifungal activity against drug-resistant Aspergillus fumigatus by CLSI two fold serial dilution method. The data set is classed as functional.
Data set [11] is described as follows: Aqueous solubility of the compound in phosphate buffer at pH 7.4 after 3 hrs by UV detection assay. The data set is classed as physicochemical. The essentials:
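Water solubility measured at physiological pH, with berberine as the control.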

The nature of data set [12]: Cytotoxicity against human LO2 cells assessed as cell viability at 1.5625 to 100 ug/ml after 48 hrs by MTT assay relative to control. The class given is cell-based, L02. The settings on record: read-out: Activity. The procedure, abridged: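 Human hepatocyte LO2 cells exposed to compound across a concentration range for 48 h; viability read by colorimetric MTT assay; standard deviation from three independent experiments.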
(Formazan colour is commonly taken as a measure of viable cells.)

The subject of data set [13] is Acinetobacter baumannii. Put plainly: Bactericidal activity against drug-resistant Acinetobacter baumannii assessed as reduction in number of viable bacterial load at 8 nmol/ml with in 2 hrs by time kill assay. The class given is functional.
Data set [14] deals with Acinetobacter baumannii. In words: Antibacterial activity against drug-resistant Acinetobacter baumannii at 0.7 ug/ml measured 12 hrs post 10 serial passages. The class given is functional, organism-based.
In data set [15] the test system is Acinetobacter baumannii. In words: Induction of membrane permeabilization in drug-resistant Acinetobacter baumannii at 0.024 umol/ml incubated for 1 hr measured up to 120 mins by propidium iodide staining-based fluorescence spectra analysis. The data set is classed as functional, organism-based.

Molecules are shown by their SMILES. Values after ≈ are worked out from the molar mass of the structure shown. Active and inactive are the calls of the source. No cut-off for these calls is given here.

On to `CCCCCCCCCCOc1c(OC)cc(/C=N/NC(N)=S)c2c1CN1CCc3cc4c(cc3C1C2)OCO4` (configuration not stated), for which the Ratio in the data set with Escherichia coli [1] turned out to be 53. The MIC in the data set with Staphylococcus aureus [2] is 30 µM (≈ 17 µg/mL); in the data set with Staphylococcus aureus [3], 30 µM (≈ 17 µg/mL); against Bacillus subtilis it was 230 µM (≈ 130 µg/mL); against Micrococcus luteus, 230 µM (≈ 130 µg/mL); against Enterococcus faecalis, 30 µM (≈ 17 µg/mL); against Escherichia coli [4], 30 µM (≈ 17 µg/mL). The MIC with Escherichia coli [5] was found to be 30 µM (≈ 17 µg/mL); in the data set with Pseudomonas aeruginosa [6] it was 230 µM (≈ 130 µg/mL); against Pseudomonas aeruginosa [7] it was 230 µM (≈ 130 µg/mL); in the data set on Klebsiella pneumoniae, 230 µM (≈ 130 µg/mL); in the data set with Acinetobacter baumannii [8] it was 10 µM (≈ 5.67 µg/mL); in the data set on Candida albicans [9] it was 60 µM (≈ 34 µg/mL). For the same compound, the MIC in the data set on Cyberlindnera jadinii is 450 µM (≈ 255 µg/mL); against Pichia norvegensis it was 230 µM (≈ 130 µg/mL); with Aspergillus flavus it was 450 µM (≈ 255 µg/mL); against Saccharomyces cerevisiae it was 230 µM (≈ 130 µg/mL); in the data set on Candida parapsilosis it was 110 µM (≈ 62.3 µg/mL); against Candida albicans [10], 60 µM (≈ 34 µg/mL). Moreover, the MIC against Candida tropicalis worked out at 30 µM (≈ 17 µg/mL); against Aspergillus fumigatus, 7 µM (≈ 3.97 µg/mL).

Regarding `COc1cc(/C=N/Nc2nccs2)c2c(c1OCc1ccc(Cl)cc1Cl)CN1CCc3cc4c(cc3C1C2)OCO4` (configuration not stated), the MIC was found to be 110 µM (≈ 67 µg/mL) against Staphylococcus aureus [2]; 210 µM (≈ 128 µg/mL) against Bacillus subtilis; 110 µM (≈ 67 µg/mL) with Micrococcus luteus; 840 µM (≈ 512 µg/mL) with Escherichia coli [4]; 210 µM (≈ 128 µg/mL) against Pseudomonas aeruginosa [6]; 420 µM (≈ 256 µg/mL) in the data set with Candida albicans [9]. Further, the MIC was 210 µM (≈ 128 µg/mL) against Cyberlindnera jadinii; 420 µM (≈ 256 µg/mL) in the data set with Pichia norvegensis; 420 µM (≈ 256 µg/mL) against Aspergillus flavus; 840 µM (≈ 512 µg/mL) in the data set with Saccharomyces cerevisiae; 7 µM (≈ 4.27 µg/mL) in the data set on Candida parapsilosis. For the same compound, the solubility at 3 h in data set [11] is 1900 µg/mL (≈ 3.12 mM). In addition, the viability at 48 h in data set [12] was more than 80.5%. In addition, the Activity in the data set with Acinetobacter baumannii [13] is on record as more than 3 deltalog10CFU/ml. Also, the result in the data set on Acinetobacter baumannii [14] and in the data set with Acinetobacter baumannii [15] was Active.

For orientation: MIC means the least concentration at which growth counts as inhibited. For orientation: solubility means how much of the substance goes into solution per volume. A higher solubility goes with a readily soluble substance.

Source of the values: ChEMBL document CHEMBL4145497, “Discovery of 2-aminothiazolyl berberine derivatives as effectively antibacterial agents toward clinically drug-resistant Gram-negative Acinetobacter baumanii” (Eur J Med Chem, 2018).
